# From ChEMBL document CHEMBL1140906, “Examination of the biological role of the alpha(2-->6)-linked sialic acid in gangliosides binding to the myelin-associated glycoprotein (MAG)” (J Med Chem, 2009)
# Tests used:
# [1] = target: T1, Myelin-associated glycoprotein (Homo sapiens) (UniProt P20916); test: Inhibition of human IgG Fc-domain tagged MAG N-terminal domain expressed in CHO cells assessed as relative inhibition potency by hapten inhibition assay relative to (2R,4S,5R,6R)-5-acetamido-2-(((2R,3R,4R,5R,6R)-5-acetamido-4-((2R,3R,4S,5S,6R)-4-((2S,4S,5R)-5-acetamido-2-carboxy-4-hydroxy-6-((1S,2S)-1,2,3-trihydroxypropyl)tetrahydro-2H-pyran-2-yloxy)-3,5-dihydroxy-6-(hydroxymethyl)tetrahydro-2H-pyran-2-yloxy)-3-hydroxy-6-(2-(trimethylsilyl)ethoxy)tetrahydro-2H-pyran-2-yl)methoxy)-4-hydroxy-6-((1S,2R)-1,2,3-trihydroxypropyl)tetrahydro-2H-pyran-2-carboxylic acid; format: cell-based
# T1 sequence (whole entry): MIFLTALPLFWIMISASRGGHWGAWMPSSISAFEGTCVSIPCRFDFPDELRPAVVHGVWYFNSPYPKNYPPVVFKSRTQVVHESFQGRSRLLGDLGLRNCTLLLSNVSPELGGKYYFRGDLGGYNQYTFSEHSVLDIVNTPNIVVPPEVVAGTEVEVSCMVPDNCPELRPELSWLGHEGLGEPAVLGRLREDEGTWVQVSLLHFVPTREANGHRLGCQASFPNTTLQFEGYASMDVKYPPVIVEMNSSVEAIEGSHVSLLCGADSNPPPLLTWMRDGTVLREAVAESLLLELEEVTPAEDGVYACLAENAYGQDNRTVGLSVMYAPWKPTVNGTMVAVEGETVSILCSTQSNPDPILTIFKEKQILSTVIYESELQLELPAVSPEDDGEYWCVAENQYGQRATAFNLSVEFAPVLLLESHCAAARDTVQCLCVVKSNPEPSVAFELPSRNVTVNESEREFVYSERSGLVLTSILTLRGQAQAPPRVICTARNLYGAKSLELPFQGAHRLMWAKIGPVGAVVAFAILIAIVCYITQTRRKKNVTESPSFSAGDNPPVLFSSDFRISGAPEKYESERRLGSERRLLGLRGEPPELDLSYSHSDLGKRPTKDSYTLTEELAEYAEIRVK
# Procedure, shortened: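 Hapten inhibition: oligosaccharide added to wells with immobilized Neu5Ac, then Fc-MAGd1-3 precomplexed with alkaline phosphatase-labelled anti-Fc antibody; overnight at 4 °C, washed, bound MAG read by initial rate of fluorescein release from fluorescein diphosphate. IC50 from at least eight concentrations, at least three independent titrations; rIP calculated against the reference compound included in each test.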
# [2] = target: T2, Myelin-associated glycoprotein (Homo sapiens, UniProt P20916); test: Binding affinity to human IgG Fc-domain tagged MAG N-terminal domain expressed in CHO cells by surface plasmon resonance
# T2 sequence (P20916 whole entry): T1 sequence (whole entry)
# Procedure, shortened: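 Fc-MAGd1-3 (three N-terminal MAG domains fused to human IgG Fc, CHO-expressed, protein A-purified) captured on an immobilized anti-human IgG Fc antibody on CM5 chip; reference surface prepared in parallel.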
Compound,Ratio IC50 [1],Kd [2]
CC(=O)N[C@H]1[C@H]([C@@H](O)[C@H](O)CO)O[C@@](OC[C@H]2O[C@@H](OCC[Si](C)(C)C)[C@H](O)[C@@H](O[C@@H]3O[C@H](CO)[C@H](O)[C@H](O[C@]4(C(=O)O)C[C@H](O)[C@@H](NC(C)=O)[C@H]([C@@H](O)[C@H](O)CO)O4)[C@H]3O)[C@H]2O)(C(=O)O)C[C@@H]1O,0.3,
CC(=O)N[C@H]1[C@H]([C@@H](O)[C@H](O)CO)O[C@@](O[C@H]2[C@@H](O)[C@@H](CO)O[C@@H](O[C@H]3[C@@H](O)[C@@H](CO)O[C@@H](OCC[Si](C)(C)C)[C@@H]3O)[C@@H]2O)(C(=O)O)C[C@@H]1O,0.3,
CC(=O)N[C@H]1[C@H]([C@@H](O)[C@H](O)CO)O[C@@](O[C@H]2[C@@H](O)[C@@H](CO)O[C@@H](O[C@@H]3CCO[C@H](COCc4ccc(-c5ccccc5)cc4)[C@@H]3O)[C@@H]2O)(C(=O)O)C[C@@H]1O,1.25,
CC(=O)N[C@H]1[C@H]([C@@H](O)[C@H](O)CO)O[C@@](O[C@H]2[C@@H](O)[C@@H](CO)O[C@@H](O[C@@H]3CCO[C@H](CO)[C@@H]3O)[C@@H]2O)(C(=O)O)C[C@@H]1O,0.76,
CC(=O)N[C@H]1[C@H](OCC[Si](C)(C)C)O[C@H](CO[C@@H](C)C(=O)O)[C@H](O)[C@@H]1O[C@@H]1O[C@H](CO)[C@H](O)[C@H](O[C@]2(C(=O)O)C[C@H](O)[C@@H](NC(C)=O)[C@H]([C@@H](O)[C@H](O)CO)O2)[C@H]1O,0.31,
CC(=O)N[C@H]1[C@H]([C@@H](O)[C@H](O)CO)O[C@@](O[C@H]2[C@@H](O)[C@@H](CO)O[C@@H](O[C@@H]3CCO[C@H](CO[C@@H](C)C(=O)O)[C@@H]3O)[C@@H]2O)(C(=O)O)C[C@@H]1O,1.24,

# The remaining lines, values ahead:
Ratio IC50 [1],Kd [2],Compound
0.4,,CC(=O)N[C@H]1[C@H]([C@@H](O)[C@H](O)CO)O[C@@](O[C@H]2[C@@H](O)[C@@H](CO)O[C@@H](O[C@@H]3CCO[C@H](CO[C@@H](Cc4ccccc4)C(=O)O)[C@@H]3O)[C@@H]2O)(C(=O)O)C[C@@H]1O
377,2.83 µM,CC(=O)N[C@H]1[C@H]([C@@H](O)[C@H](O)CNC(=O)c2ccc(Cl)cc2)O[C@@](O[C@H]2[C@@H](O)[C@@H](CO)O[C@@H](O[C@@H]3CCO[C@H](COCc4ccc(-c5ccccc5)cc4)[C@@H]3O)[C@@H]2O)(C(=O)O)C[C@@H]1O
0.17,,CC(=O)N[C@H]1[C@H](OCC[Si](C)(C)C)O[C@H](CO[C@H](C)C(=O)O)[C@H](O)[C@@H]1O[C@@H]1O[C@H](CO)[C@H](O)[C@H](O[C@]2(C(=O)O)C[C@H](O)[C@@H](NC(C)=O)[C@H]([C@@H](O)[C@H](O)CO)O2)[C@H]1O
0.26,,CC(=O)N[C@H]1[C@H](OCC[Si](C)(C)C)O[C@H](CO)[C@H](O)[C@@H]1O[C@@H]1O[C@H](CO)[C@H](O)[C@H](O[C@]2(C(=O)O)C[C@H](O)[C@@H](NC(C)=O)[C@H]([C@@H](O)[C@H](O)CO)O2)[C@H]1O
0.59,,CC(=O)N[C@H]1[C@H]([C@@H](O)[C@H](O)CO)O[C@@](O[C@H]2[C@@H](O)[C@@H](CO)O[C@@H](O[C@@H]3CCO[C@H](COCc4ccccc4)[C@@H]3O)[C@@H]2O)(C(=O)O)C[C@@H]1O
314,5 µM,CC(=O)N[C@H]1[C@H]([C@@H](O)[C@H](O)CNC(=O)c2ccccc2)O[C@@](O[C@H]2[C@@H](O)[C@@H](CO)O[C@@H](O[C@@H]3CCO[C@H](COCc4ccc(-c5ccccc5)cc4)[C@@H]3O)[C@@H]2O)(C(=O)O)C[C@@H]1O
61.5,32.6 µM,CC(=O)N[C@H]1[C@H]([C@@H](O)[C@H](O)CNC(=O)c2ccccc2)O[C@@](O[C@H]2[C@@H](O)[C@@H](CO)O[C@@H](O[C@H]3[C@@H](O)[C@@H](CO)O[C@@H](OCC[Si](C)(C)C)[C@@H]3O)[C@@H]2O)(C(=O)O)C[C@@H]1O
0.98,,CC(=O)N[C@H]1[C@H]([C@@H](O)[C@H](O)CO)O[C@@](O[C@H]2[C@@H](O)[C@@H](CO)O[C@@H](O[C@@H]3CCO[C@H](CO[C@H](C)C(=O)O)[C@@H]3O)[C@@H]2O)(C(=O)O)C[C@@H]1O
0.4,,CC(=O)N[C@H]1[C@H](OCC[Si](C)(C)C)O[C@H](CO[C@@H](Cc2ccccc2)C(=O)O)[C@H](O)[C@@H]1O[C@@H]1O[C@H](CO)[C@H](O)[C@H](O[C@]2(C(=O)O)C[C@H](O)[C@@H](NC(C)=O)[C@H]([C@@H](O)[C@H](O)CO)O2)[C@H]1O
